Key:
Format in all cases: functional
Vero [1] = assay: Cytotoxic dose of compound required to reduce the viability of normal uninfected vero cells by 50%.; conditions: Chlorocebus sabaeus, read-out: CD50 (the source's name)
In short: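 Uninfected Vero cells were grown with compound, and cytotoxicity was read as concentration-dependent inhibition of cell proliferation relative to control cultures. CD50 is the dose reducing viability by 50%, mean of three independent determinations.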

[2] = Selectivity index against HSV-1 was determined as CD50/ED50 ratio
In short: (§1)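 CD50 (50% reduction of proliferation of uninfected Vero cells) divided by ED50 (50% protection against HSV-1 or HSV-2 in Vero cells, antigen ELISA after 5 days). Each is the mean of three independent determinations.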

Vero [3] = assay: Antiviral activity against HSV-1 (Herpes simplex virus) in vero cells; conditions: Chlorocebus sabaeus, read-out: ED50 (the source's name)
In short: (§2)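 Vero target cells infected with HSV-1 McIntyre or HSV-2 MS for 2.5 h, washed, then mixed 1:50 with uninfected Vero cells preincubated 2.5 h with compound. Virus antigen in culture medium measured by HSV-1/HSV-2 antigen ELISA. ED50 is the dose giving 50% protection, mean of three independent determinations.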

[4] = Selectivity index against HSV-2 was determined as CD50/ED50 ratio; in short: as §1
Vero [5] = assay: Antiviral activity against HSV-2 (Herpes simplex virus) in vero cells; conditions: Chlorocebus sabaeus, read-out: ED50 (the source's name); in short: as §2

SMILES | CC50 (Vero [1]) [µM] | Selectivity index [2] | EC50 (Vero [3]) [µM] | Selectivity index [4] | EC50 (Vero [5]) [µM]
CC(=O)OCC1OC(SC2=NC(=C(C)C)C(=O)N2c2ccccc2)C(OC(C)=O)C(OC(C)=O)C1OC(C)=O (stereo not drawn) | > 200 | > 1.6 | 119 | > 2 | 100
Nc1nc2c(ncn2COCCO)c(=O)[nH]1 [ACYCLOVIR] | > 50 | > 100 | 0.5 | > 100 | 0.5
CC(=O)OCC1OC(SC2=N/C(=C\c3cccs3)C(=O)N2c2cccc(C)c2)C(OC(C)=O)C(OC(C)=O)C1OC(C)=O (stereo not drawn) | 25 | 2.5 | 10 | 1.3 | 19
CCOC(=O)c1ccc(N2C(=O)/C(=C/c3cccs3)N=C2SC2OC(COC(C)=O)C(OC(C)=O)C(OC(C)=O)C2OC(C)=O)cc1 (stereo not drawn) | 46 | 1.4 | 32 | 1 | 46
COc1ccc(N2C(=O)/C(=C/c3cccs3)N=C2SC2OC(COC(C)=O)C(OC(C)=O)C(OC(C)=O)C2OC(C)=O)cc1 (stereo not drawn) | 35 | 1.3 | 27 | 1.3 | 27
CC(=O)OCC1OC(SC2=N/C(=C\c3ccccc3)C(=O)N2c2ccccc2)C(OC(C)=O)C(OC(C)=O)C1OC(C)=O (stereo not drawn) | > 100 |  | > 100 |  | 100
CC(=O)OCC1OC(SC2=N/C(=C\c3cccs3)C(=O)N2c2ccccc2)C(OC(C)=O)C(OC(C)=O)C1OC(C)=O (stereo not drawn) | 24 | 60 | 0.4 | 34 | 0.7
CC(=O)OCC1OC(SC2=N/C(=C\c3cccs3)C(=O)N2c2ccc(Cl)cc2)C(OC(C)=O)C(OC(C)=O)C1OC(C)=O (stereo not drawn) | 20 | 33 | 0.6 | 20 | 1
CC(=O)OCC1OC(Sc2nc(/C=C3\C=Nc4ccccc43)c(O)n2-c2ccccc2)C(OC(C)=O)C(OC(C)=O)C1OC(C)=O (stereo not drawn) | > 100 | > 2.2 | 46 | > 2.5 | 40
O=c1[nH]c(=O)n([C@H]2C[C@H](O)[C@@H](CO)O2)cc1/C=C/Br [BRIVUDINE] | > 100 | > 333 | 0.3 | > 15 | 6.8
